ChEMBL document CHEMBL2380244, “Optimized chemical probes for REV-ERBα” (J Med Chem, 2013)
Activity calls are given as the source filed them. The rule behind the calls is not given here.

How the values were obtained:
[1] = biological target: T1, Nuclear receptor subfamily 1 group D member 1 (Homo sapiens) (UniProt P20393); experiment: Agonist activity at REV-ERBalpha in human U2OS cells assessed as delay of peak of second cycle at 20 uM by luciferase reporter gene assay relative to DMSO-treated control; type: cell-based
T1 sequence (whole entry): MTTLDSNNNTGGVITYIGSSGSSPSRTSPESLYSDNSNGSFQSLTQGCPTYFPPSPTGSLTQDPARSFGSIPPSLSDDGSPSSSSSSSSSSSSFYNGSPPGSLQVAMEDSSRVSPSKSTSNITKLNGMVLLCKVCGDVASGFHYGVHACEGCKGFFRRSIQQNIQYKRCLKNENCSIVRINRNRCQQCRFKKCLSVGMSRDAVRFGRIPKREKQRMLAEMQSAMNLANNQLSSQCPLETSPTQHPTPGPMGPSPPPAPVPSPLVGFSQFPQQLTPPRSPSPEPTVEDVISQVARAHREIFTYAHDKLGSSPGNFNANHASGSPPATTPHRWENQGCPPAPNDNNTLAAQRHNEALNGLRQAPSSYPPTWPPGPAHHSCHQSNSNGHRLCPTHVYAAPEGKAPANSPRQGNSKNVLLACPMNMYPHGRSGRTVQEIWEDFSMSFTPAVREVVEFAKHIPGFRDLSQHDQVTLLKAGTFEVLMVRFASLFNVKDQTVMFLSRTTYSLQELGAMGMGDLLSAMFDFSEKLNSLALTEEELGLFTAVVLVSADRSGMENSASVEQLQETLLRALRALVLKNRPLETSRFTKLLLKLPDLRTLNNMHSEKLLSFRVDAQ
Method in brief: (§1)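 U2OS cells stably carrying a mouse Bmal1-promoter luciferase reporter (hygromycin-selected clone) seeded at confluence in 384-well format. Rhythms synchronized by media change and checked over 48 h. Compound added, then bioluminescence recorded in real time every 20 min for 72 h in a temperature-controlled luminometer. Cells then washed and recovery oscillations in full growth medium monitored as a toxicity counter-screen.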

[2] = biological target: T1, Nuclear receptor subfamily 1 group D member 1 (Homo sapiens); experiment: Agonist activity at REV-ERBalpha in human U2OS cells assessed as suppression of BMAL1 expression at 20 uM after 40 hrs by luciferase reporter gene assay relative to DMSO-treated control; type: cell-based; method in brief: as §1
[3] = biological target: T2, Oxysterols receptor LXR-alpha (Homo sapiens, UniProt Q13133); experiment: Binding affinity to LXRalpha (unknown origin) by radioligand displacement assay
T2 sequence (Q13133 whole entry): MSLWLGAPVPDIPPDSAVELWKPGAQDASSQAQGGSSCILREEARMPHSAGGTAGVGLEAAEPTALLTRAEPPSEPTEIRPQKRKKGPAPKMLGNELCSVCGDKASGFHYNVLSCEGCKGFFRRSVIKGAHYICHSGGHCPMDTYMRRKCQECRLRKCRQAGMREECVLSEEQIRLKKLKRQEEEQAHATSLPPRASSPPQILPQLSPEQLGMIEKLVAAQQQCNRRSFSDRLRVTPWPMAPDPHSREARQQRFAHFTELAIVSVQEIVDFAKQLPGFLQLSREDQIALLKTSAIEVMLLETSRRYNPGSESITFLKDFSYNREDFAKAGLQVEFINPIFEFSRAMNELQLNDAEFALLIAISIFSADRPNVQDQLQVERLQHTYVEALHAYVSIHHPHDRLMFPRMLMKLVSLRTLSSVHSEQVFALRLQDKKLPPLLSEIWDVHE

[4] = biological target: T3, Nuclear receptor subfamily 1 group D member 1 (Homo sapiens, UniProt P20393); experiment: Agonist activity at biotinylated REV-ERBalpha (unknown origin) assessed as increase in biotinylated NCOR peptide recruitment after 1 hr by FRET assay
T3 sequence (P20393 whole entry): T1 sequence (whole entry)
Method in brief: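 TR-FRET: 20 nM biotinylated REV-ERBα pre-complexed with 10 nM APC-streptavidin, excess biotin added, then mixed with 20 nM biotinylated NCOR1 on 10 nM Eu-streptavidin. MOPS pH 7.5 buffer with NaF, CHAPS, BSA and 10 mM DTT. Added to compound (serial DMSO dilutions of 10 mM stocks), 1 h at RT, Eu/APC read. Data normalized to basal and minimal HTRF, fitted to a 4-parameter logistic.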

THP-1 = experiment: Cytotoxicity against human THP1 cells assessed as cell viability measured ATP level at 10 uM after 6 hrs by celltiter-glo assay; type: cell-based; settings: thp-1, 6 h
Method in brief: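 THP-1 cells incubated six hours with compound. CellTiter-Glo added for 15 min, then luminescence read.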

[5] = biological target: T4, Oxysterols receptor LXR-alpha (Homo sapiens) (UniProt Q13133); experiment: Agonist activity at LXRalpha in human THP1 cells assessed as effect on LPS-stimulated ABCA1 mRNA expression at 1 uM after 6 hrs by RT-qPCR analysis; type: cell-based; settings: THP-1
T4 sequence (whole entry): T2 sequence (Q13133 whole entry)
Method in brief: (§2)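 THP-1 cells (RPMI1640 + 10% FBS, kept at 3×10^5–8×10^5 cells/mL) stimulated with LPS 10 mcg/mL with DMSO or compound at 1 μM, in triplicate. After six hours the cells were lysed and transcripts quantified by RT-qPCR against TATA box binding protein as housekeeping gene. Groups compared by one-way ANOVA with post-hoc Dunnett's.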

[6] = biological target: T1, Nuclear receptor subfamily 1 group D member 1 (Homo sapiens); experiment: Agonist activity at REV-ERBalpha in human THP1 cells assessed as downregulation of LPS-stimulated IL-6 mRNA expression at 1 uM after 6 hrs by RT-qPCR analysis; type: cell-based; settings: THP-1; method in brief: as §2
Homo sapiens = species: Homo sapiens; experiment: Selectivity ratio of IC50 for LXRalpha (unknown origin) to EC50 for biotinylated REV-ERBalpha (unknown origin)
[7] = biological target: T1, Nuclear receptor subfamily 1 group D member 1 (Homo sapiens); experiment: Agonist activity at REV-ERBalpha in human U2OS cells assessed as suppression of BMAL1 oscillation measured for 72 hrs by luciferase reporter gene assay; type: cell-based; method in brief: as §1
[8] = biological target: T1, Nuclear receptor subfamily 1 group D member 1 (Homo sapiens); experiment: Agonist activity at biotinylated REV-ERBalpha (unknown origin) assessed as biotinylated PGC1-beta peptide recruitment after 20 mins by Greiner assay
Method in brief: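 Biotinylated peptides (final 20 nM) with Eu-W1024 streptavidin (final 20 nM), 20 min RT. Biotinylated REV-ERBα (20 nM) with APC-streptavidin (10 nM), 20 min RT, then 20-fold excess biotin, 15 min RT. Receptor solution added to peptide plates, Eu/APC TR-FRET read. Four wells per peptide averaged, with standard deviation.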

Row | SMILES | TIME [1] | Activity [2] | IC50 [3] | EC50 [4] | Activity (THP-1) | Activity [5] | Activity [6] | Ratio IC50/EC50 (Homo sapiens) | Activity [7] | Activity [8]
1 | N#Cc1ccc(CN(Cc2cccnc2)Cc2ccccc2F)s1 | 0 h | 6% | 32 µM | > 50 µM |  |  |  |  |  | 
2 | N#Cc1ccc(CN(Cc2cccnc2)Cc2ccc(F)c(F)c2)s1 | 0 h | 37% | 16 µM | 0.2 µM | Non-toxic | inactive | Active | 79 |  | 
3 | Clc1ccc(CN(Cc2cccnc2)Cc2cc3ccccc3s2)cc1 | 0 h | 24% | 40 µM | 0.4 µM |  |  |  | 100 |  | 
4 | COc1ccc(CN(Cc2cccnc2)Cc2ccc(C#N)s2)cc1 |  |  | > 100 µM | 0.63 µM |  |  |  | > 160 |  | 
5 | N#Cc1ccc(CN(Cc2ccc(Cl)cc2)Cc2cccnc2)s1 | 0 h | 23% | 20 µM | 0.2 µM | Non-toxic | inactive | Active |  |  | 
6 | Cc1cc(Cl)ccc1CN(Cc1ccc(Cl)cc1)Cc1ccc([N+](=O)[O-])s1 | 0 h | 21% | 63 µM | 0.05 µM | Non-toxic | inactive | Active | 1260 | Dose-dependent effect | 
7 | O=[N+]([O-])c1ccc(CN(Cc2ccc(Cl)cc2)Cc2ccccc2F)s1 | 0 h | 38% | 20 µM | 0.063 µM |  |  |  | 320 |  | 
8 | CC(C)CCN(Cc1ccc(Cl)cc1)Cc1ccc([N+](=O)[O-])s1 | 0 h | 21% | 16 µM | 0.16 µM |  |  |  | 100 |  | 
9 | CCOC(=O)N1CCC(CN(Cc2ccc(Cl)cc2)Cc2ccc([N+](=O)[O-])s2)C1 (stereo not drawn) | 1.3 h | 14% |  |  |  |  |  |  |  | Dose-dependent effect
10 | Cc1ccccc1CN(Cc1cccnc1)Cc1ccc([N+](=O)[O-])s1 | 0 h | 37% | 32 µM | 0.2 µM |  |  |  | 160 |  | 
11 | Cc1sc(CN(Cc2ccc(Cl)cc2)Cc2cccnc2)cc1Br | 0 h | 16% | 32 µM | 0.25 µM |  |  |  | 130 |  | 
12 | O=[N+]([O-])c1ccc(CN(Cc2ccccc2)Cc2ccc(Cl)cc2)s1 |  |  | > 100 µM | 0.1 µM |  |  |  | > 1000 |  | 
13 | N#Cc1ccc(CN(Cc2ccc(F)cc2)Cc2cccnc2)s1 |  |  |  | 0.2 µM |  |  |  |  |  | 
14 | Clc1ccc(CN(Cc2cccnc2)Cc2nccs2)cc1 |  |  | 50 µM | > 50 µM |  |  |  |  |  | 
15 | Clc1ccc(CN(Cc2cccnc2)Cc2sccc2-n2cccc2)cc1 | 0 h | 30% | 40 µM | 0.63 µM |  |  |  | 63 |  | 
16 | O=[N+]([O-])c1ccc(CN(Cc2ccc(F)cc2)Cc2cccnc2)s1 | 0 h | 14% | 40 µM | 0.16 µM | Non-toxic | inactive | Active | 250 |  | 
17 | COc1ccc(CN(Cc2cccnc2)Cc2ccc([N+](=O)[O-])s2)cc1 |  |  | 32 µM | 0.2 µM |  |  |  | 160 |  | 
18 | O=[N+]([O-])c1ccc(CN(Cc2ccc(Cl)cc2)Cc2cccnc2)s1 |  |  | 13 µM | 0.16 µM |  |  |  | 79 |  | 
19 | O=[N+]([O-])c1ccc(CN(Cc2cccnc2)Cc2cccc(C(F)(F)F)c2)s1 |  |  | 16 µM | 0.4 µM |  |  |  | 40 |  | 
20 | CCCCCNC(=O)N1CCC(CN(Cc2ccc(Cl)cc2)Cc2ccc([N+](=O)[O-])s2)C1 (stereo not drawn) [SR9011] | 1.3 h | 20% |  | > 50 µM |  |  |  |  |  | Dose-dependent effect
21 | Clc1ccc(CN(Cc2cccnc2)Cc2ncc[nH]2)cc1 |  |  | > 100 µM | > 50 µM |  |  |  |  |  | 
22 | Cc1ccc(CN(Cc2cccnc2)Cc2ccc([N+](=O)[O-])s2)cc1 | 0 h | 23% | 40 µM | 0.16 µM |  |  |  | 250 |  | 
23 | Cc1cccc(CN(Cc2cccnc2)Cc2ccc([N+](=O)[O-])s2)c1 | 0.8 h | 41% | 25 µM | 0.2 µM |  |  |  | 130 |  | 
24 | COc1cccc(CN(Cc2cccnc2)Cc2ccc([N+](=O)[O-])s2)c1 | 0.5 h | 42% | 10 µM | 0.4 µM |  |  |  | 25 |  | 
25 | N#Cc1ccc(CN(Cc2cccnc2)Cc2cc(F)ccc2F)s1 | 0 h | 27% | 6.3 µM | 0.63 µM |  |  |  | 10 |  | 
